What was measured:
[1] = Mean residence time (infinity) in ICR mouse at 1 mg/kg, ip by LC-MS/MS analysis; assay type: ADME, organism-based; parameters: dose 1 mg/kg, route intraperitoneal; details: in vivo
How it was run: (§1)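 Male ICR mice (5–6 weeks, 20–25 g), single doses of 1, 5 or 15 mg/kg in 10% DMSO/PEG300, given iv by tail vein, ip, or orally by gavage. Three to four mice per time point, euthanized under isoflurane, blood drawn from posterior vena cava. Plasma protein precipitated with acetonitrile containing internal standard, then LC-MS/MS (MRM m/z 388.2→192). Noncompartmental analysis of mean concentration-time data, AUCinf by trapezoidal rule with extrapolation, CL = dose/AUCinf, Cmax read from the curve. F = (AUCnon-iv × dose iv)/(AUCiv × dose non-iv). n = 3 per dose group.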

[2] = Bioavailability in ICR mouse at 1 mg/kg, ip by LC-MS/MS analysis; assay type: ADME, organism-based; details: in vivo; how it was run: as §1
[3] = Mean residence time (infinity) in ICR mouse at 1 mg/kg, po via gavage by LC-MS/MS analysis; assay type: ADME, organism-based; parameters: dose 1 mg/kg, route oral; details: in vivo; how it was run: as §1
[4] = Cmax in ICR mouse at 5 mg/kg, ip by LC-MS/MS analysis; assay type: ADME, organism-based; parameters: dose 5 mg/kg, route intraperitoneal; details: in vivo; how it was run: as §1
Liver microsome [5] = test: Drug level in dog liver microsomes assessed as compound retention time treated with 0.5 uM I-387 after 2 hrs by LC-MS/MS analysis; assay type: ADME, Canis lupus familiaris
How it was run: (§2)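 Pooled liver microsomes (1 mg/ml protein) incubated with 0.5 µM substrate and 3 mM NADPH in 65 mM potassium phosphate, pH 7.4, 1% methanol, at 37°C for 2 h. Stopped with ice-cold acetonitrile containing internal standard, centrifuged. Supernatant analysed by LC-MS/MS on a C18 column, 15-min gradient, with product ion scans for metabolite identification.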

[6] = Mean residence time (infinity) in ICR mouse at 15 mg/kg, ip by LC-MS/MS analysis; assay type: ADME, organism-based; parameters: dose 15 mg/kg, route intraperitoneal; details: in vivo; how it was run: as §1
[7] = Cmax in ICR mouse at 1 mg/kg, po via gavage by LC-MS/MS analysis; assay type: ADME, organism-based; parameters: dose 1 mg/kg, route oral; details: in vivo; how it was run: as §1
[8] = Mean residence time (infinity) in ICR mouse at 5 mg/kg, ip by LC-MS/MS analysis; assay type: ADME, organism-based; parameters: dose 5 mg/kg, route intraperitoneal; details: in vivo; how it was run: as §1
[9] = AUC (infinity) in ICR mouse at 15 mg/kg, ip by LC-MS/MS analysis; assay type: ADME, organism-based; parameters: time infinity, dose 15 mg/kg, route intraperitoneal; details: plasma; how it was run: as §1
[10] = AUC (infinity) in ICR mouse at 1 mg/kg, ip by LC-MS/MS analysis; assay type: ADME, organism-based; parameters: time infinity, dose 1 mg/kg, route intraperitoneal; details: plasma; how it was run: as §1
[11] = Plasma concentration in ICR mouse at 15 mg/kg, ip measured for 30 hrs by LC-MS/MS analysis; assay type: ADME, organism-based; parameters: dose 15 mg/kg, route intraperitoneal
How it was run: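 Male ICR mice given 15 mg/kg intraperitoneally in 10% DMSO/PEG300. Plasma from 3–4 mice per time point was collected via the posterior vena cava, protein-precipitated with acetonitrile plus internal standard, and quantified by LC-MS/MS (MRM m/z 388.2→192).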

[12] = Terminal half life in ICR mouse at 1 mg/kg, po via gavage by LC-MS/MS analysis; assay type: ADME, organism-based; parameters: dose 1 mg/kg, route oral; details: in vivo, read-out: beta t1/2 (converted)
How it was run: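 Male ICR mice (20–25 g) given the compound intraperitoneally or by gavage in 10% DMSO/PEG300. Three to four mice were sacrificed per time point and plasma collected from the vena cava. Plasma was precipitated with acetonitrile containing internal standard and analysed by LC-MS/MS. Noncompartmental analysis of mean concentration-time data: terminal t1/2 = ln2/λz; Tmax by inspection; n = 3/dose group.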

[13] = Bioavailability in ICR mouse at 5 mg/kg, ip by LC-MS/MS analysis; assay type: ADME, organism-based; details: in vivo; how it was run: as §1
[14] = Clearance in ICR mouse at 15 mg/kg, iv by LC-MS/MS analysis; assay type: ADME, organism-based; parameters: dose 15 mg/kg, route intravenous; details: in vivo; how it was run: as §1
[15] = Antitumor activity against human PC3 cells xenografted in nu/nu mouse assessed as decrease in tumor growth at 10 mg/kg, ip 2 days per week for weeks; assay type: functional; details: PC-3, ip, 48 h, route intraperitoneal
[16] = Metabolic stability in mouse liver microsomes assessed as half life during phase 1 and 2 at 0.5 uM by LC-MS/MS analysis in presence of 3 mM NADPH and […] UDPGA; assay type: ADME; details: read-out: alphat1/2
[17] = Antitumor activity against human MESSA/DX5 cells xenografted in nu/nu mouse assessed as decrease in tumor growth at 10 mg/kg, ip 2 days per week for weeks; assay type: functional; details: MES-SA/Dx5, ip, 48 h, route intraperitoneal
[18] = AUC (infinity) in ICR mouse at 1 mg/kg, po via gavage by LC-MS/MS analysis; assay type: ADME, organism-based; parameters: time infinity, dose 1 mg/kg, route oral; details: plasma; how it was run: as §1
[19] = Retention time of the compound at 0.5 uM by LC-MS/MS analysis; assay type: physicochemical
How it was run: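 After a 2 h incubation at 37°C with liver microsomes (1 mg/ml protein, 3 mM NADPH, 0.5 μM substrate, pH 7.4 phosphate buffer), samples were quenched with acetonitrile and centrifuged. Supernatant separated on a C18 column (15 min run, linear gradient 100% A to 100% B over 7 min) with LC-MS/MS ion trap detection.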

Liver microsome [20] = test: Drug metabolism in rat liver microsomes assessed as (3-(1H-indol-2-yl)phenyl)(3,4,5-trimethoxyphenyl)methanol formation at 0.5 uM after 2 hrs by LC-MS/MS analysis in presence of 3 mM NADPH; assay type: ADME; how it was run: as §2
[21] = Mean residence time (infinity) in ICR mouse at 5 mg/kg, po via gavage by LC-MS/MS analysis; assay type: ADME, organism-based; parameters: dose 5 mg/kg, route oral; details: in vivo; how it was run: as §1
Liver microsome [22] = test: Drug level in rat liver microsomes assessed as compound retention time treated with 0.5 uM I-387 after 2 hrs by LC-MS/MS analysis; assay type: ADME; how it was run: as §2
[23] = Tmax in ICR mouse at 5 mg/kg, po by LC-MS/MS analysis; assay type: ADME, organism-based; parameters: dose 5 mg/kg, route oral; details: in vivo
How it was run: (§3)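 Male ICR mice (5–6 weeks, 20–25 g) dosed by gavage in 10% DMSO in PEG300. Three to four mice per time point were euthanized under isoflurane and blood taken from the posterior vena cava. Plasma was acetonitrile-precipitated and analysed by LC-MS/MS (MRM m/z 388.2→192). Tmax read by visual inspection. F = (AUC_oral × dose_iv)/(AUC_iv × dose_oral), with AUC_inf by trapezoidal rule; n = 3/dose group.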

Liver microsome [24] = test: Drug metabolism in human liver microsomes assessed as (3-(1H-indol-2-yl)phenyl)(3,4,5-trimethoxyphenyl)methanol formation at 0.5 uM after 2 hrs by LC-MS/MS analysis in presence of 3 mM NADPH; assay type: ADME; how it was run: as §2
[25] = Metabolic stability in dog liver microsomes assessed as half life during phase 1 and 2 at 0.5 uM by LC-MS/MS analysis in presence of 3 mM NADPH and […] UDPGA; assay type: ADME, Canis lupus familiaris; details: read-out: alphat1/2
[26] = Volume of distribution at steady state in ICR mouse at 5 mg/kg, iv by LC-MS/MS analysis; assay type: ADME, organism-based; parameters: dose 5 mg/kg, route intravenous; details: in vivo, read-out: Vdss
How it was run: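 Tail-vein injection in male ICR mice (5–6 weeks), vehicle 10% DMSO in PEG300. Serial terminal sampling of 3–4 mice per time point, with posterior vena cava blood. Plasma was acetonitrile-precipitated and measured by LC-MS/MS. Noncompartmental analysis of mean data: t1/2 = ln2/λz, CL = dose/AUC_inf, Vd_ss = CL × MRT_inf; n = 3/dose group.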

[27] = Clearance in ICR mouse at 5 mg/kg, iv by LC-MS/MS analysis; assay type: ADME, organism-based; parameters: dose 5 mg/kg, route intravenous; details: in vivo; how it was run: as §1
[28] = Oral bioavailability in ICR mouse at 1 mg/kg via gavage after 30 mins by LC-MS/MS analysis; assay type: ADME, organism-based; details: in vivo; how it was run: as §3

MRT inf [1]: 6.4 h
bioavailability [2]: 65%
MRT inf [3]: 9 h
Cmax [4]: 1440 ng/mL
Retention_time (Liver microsome [5]): 11.3 min
MRT inf [6]: 7 h
Cmax [7]: 30 ng/mL
MRT inf [8]: 5.5 h
AUC(0-inf) [9]: 12600 ng·h/mL
AUC(0-inf) [10]: 400 ng·h/mL
concentration at 30 h [11]: > 71 ng/mL
half-life [12]: 8.7 h
bioavailability [13]: 95%
clearance [14]: 19 mL/min/kg
half-life at 0.5 µM [16]: 0.65 h
AUC(0-inf) [18]: 148 ng·h/mL
Retention_time [19]: 11.3 min
Drug metabolism (Liver microsome [20]): metabolite_detected
MRT inf [21]: 8.9 h
Retention_time (Liver microsome [22]): 11.3 min
Tmax [23]: 0.5 h
Drug metabolism (Liver microsome [24]): metabolite_detected
half-life at 0.5 µM [25]: 0.55 h
Vd [26]: 3.8 L/kg
clearance [27]: 22 mL/min/kg
bioavailability [28]: 24%
SMILES: COc1cc(C(=O)c2cccc(-c3cc4ccccc4[nH]3)c2)cc(OC)c1OC
inhibition in vivo at 10 mg/kg [15]: 68%
inhibition in vivo at 10 mg/kg [17]: 76%

From ChEMBL document CHEMBL3526142, “Biotransformation of a novel antimitotic agent, I-387, by mouse, rat, dog, monkey, and human liver microsomes and in vivo pharmacokinetics in mice” (Drug Metab Dispos, 2011)
